Measured values from the array DNA melting data of Ke et al. (doi:10.1101/2024.01.08.574731).

How the values were obtained:
[1] = melting temperature; fluorescence melt of hairpins on a sequencing array, two-state fit, raised by 9.35 °C to match UV melts; details: sodium 0.088 M
In short: (§1)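 On a sequenced MiSeq flow cell, library hairpins with annealed Cy3 and quencher oligos were imaged for Cy3 fluorescence in 2.5 °C steps up to 60 °C, in 50 mM Na-HEPES pH 8.0, 25 mM NaCl. Normalisation used pre-quench Cy3 and control constructs. Bootstrapped two-state fits gave melting temperature and folding enthalpy, combined by inverse variance across four replicates and with fitted temperatures raised by 9.35 °C to match UV melts.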

[2] = folding enthalpy; higher = less favourable; fluorescence melt of hairpins on a sequencing array, two-state fit; details: sodium 0.088 M
In short: as §1

| Sequence | Tm [1] [°C] | folding enthalpy [2] [kcal/mol] |
| --- | --- | --- |
| GATCTAATTTAGATC ((((((...)))))) | 41.4 | -30.8 |
| GCTCCGCGAAAGCGATGC ((..(((....)))..)) | 40.8 | -13.3 |
| GTATTCCGAAAGGACTAC (((.(((....))).))) | 38.2 | -26.4 |
| GCACAGGGAAACCTACGC ((..(((....)))..)) | 34.9 | -15.8 |
| GATGGTGGAAACACTGTC ((..(((....)))..)) | 35.8 | -15.5 |
| GAGTATGGAAACATACTC (((((((....))))))) | 54.4 | -37.6 |
| CGCTACGGAAACGTGGCG (((.(((....))).))) | 59.5 | -40.1 |
| GTCCACGGAAACATGGAC (((((.(....).))))) | 43.2 | -25.5 |
| GACGATGGAAACGTCGTC (((((.(....).))))) | 54.5 | -35.1 |
| GCTGGACCGAAAGGTAGC (((..(((....)))))) | 39.5 | -18.5 |
| GGTCAGGGAAACTTGACC (((((.(....).))))) | 49.5 | -37.9 |
| GCGCCAGCGAAAGCTCGC (((..(((....)))))) | 45 | -8.39 |
| GGACCCGAAAGGGTATCC ((((((....)))..))) | 38.9 | -11 |
| GATCTGTATCCAGATC ((((((....)))))) | 47.4 | -40.3 |
| GATCCTCCCAGGATC ((((((...)))))) | 55.7 | -35.8 |
| GTACGCGAAAGCGTCTAC ((((((....)))..))) | 39.9 | -7.82 |
| GAATAACCGAAAGGTTTC (((..(((....)))))) | 25.6 | -15.1 |
| GCCATCGAAAGATGGGC ((((((....))).))) | 63.2 | -15.4 |
| GGCTATCGAAAGATTGCC (((.(((....))).))) | 55.7 | -41.3 |
| GCAGTCGAAAGACGCTGC ((((((....)))..))) | 55.6 | -21.6 |
| GATCGGGTCCCGATC ((((((...)))))) | 56.7 | -46.5 |
| GATCTTTGTGAAGATC ((((((....)))))) | 47.7 | -41.7 |
| GCTTTGCGAAAGCACAGC (((.(((....))).))) | 50.7 | -47.5 |

| Sequence | Tm [1] [°C] | folding enthalpy [2] [kcal/mol] |
| --- | --- | --- |
| GCGTGCGCGAAAGCGCGC (((..(((....)))))) | 65.1 | -6.87 |
| GTAGGAGGAAACTCCTAC (((((((....))))))) | 57.5 | -38 |
| GATCGGGCTACCGATC ((((((....)))))) | 67.7 | -36.7 |
| GATGCCGAAAGGCACATC ((((((....)))..))) | 33.3 | -8.64 |
| GATCACGAAAGTGATATC ((((((....)))..))) | 50.5 | -17.3 |
| GCTTCCCGAAAGGGCAGC (((.(((....))).))) | 53.3 | -32.5 |
| GGCGTTGGAAACAACACC ((.((((....)))).)) | 46.7 | -33.6 |
| GTGACGGGAAACTGTCGC (.(((.(....).))).) | 45.8 | -28.2 |
| GAGTGAGAAATCACTC ((((((....)))))) | 53.7 | -34.3 |
| GGGTGCGAAAGCAGTCCC ((((((....)))..))) | 50.5 | -14.6 |
| CGGAGGCGGAAACGCCCG (((..(((....)))))) | 54.7 | -11.7 |
| GATCCAGCAGTGGATC ((((((....)))))) | 52.7 | -41.1 |
| CGGGCGGAAACGCAACCG ((((((....)))..))) | 49.7 | -23.9 |
| GTTCCGGGAAACTGGAGC (.(((.(....).))).) | 36.1 | -21.2 |
| GATCCTCCGAAGGATC ((((((....)))))) | 48.7 | -16.6 |
| GGTGGAGGAAACTCCATC (.(((((....))))).) | 49.4 | -26.6 |
| GATCACTAATGTGATC ((((((....)))))) | 55.1 | -35.2 |
| GACATGCGAAAGCAGTC (((.(((....)))))) | 51.9 | -16.9 |
| GGGGTCTCGAAAGAGCCC (((..(((....)))))) | 58.9 | -28.6 |
| GTAGAAGCGAAAGCTTAC (((..(((....)))))) | 30.1 | -11.6 |
| GCCCCCGGAAACGAGGGC ((((.((....)).)))) | 56 | -28.1 |
| GTCCGAGCGAAAGCTGAC (((..(((....)))))) | 37.2 | -14.5 |
| GGCTTTGCGAAAGCAGCC (((..(((....)))))) | 52.1 | -17.2 |

| Sequence | Tm [1] [°C] | folding enthalpy [2] [kcal/mol] |
| --- | --- | --- |
| GAGCTTGAAAAAGCTC ((((((....)))))) | 58.1 | -41.6 |
| GATCGTAGATACGATC ((((((....)))))) | 55.1 | -32.3 |
| GCCGTAGGAAACTGCGGC ((((.((....)).)))) | 61.6 | -37.3 |
| GTTAACGAAAGTTGAAAC ((((((....)))..))) | 24.9 | -11.1 |
| GTATAAACGAAAGTTTAC (((..(((....)))))) | 29.4 | -11.8 |
| GTCGAGACGAAAGTCGAC (((..(((....)))))) | 51.4 | -20.9 |
| GCGCTGGGAAACCGGTGC ((.(.((....)).).)) | 51.5 | -42.6 |
| GTGACCGAAAGGTGACAC ((((((....)))..))) | 42.8 | -16 |
| GTTGGGGGAAACCCCGAC ((.((((....)))).)) | 56.6 | -24.2 |
| GCAAAGGGAAACCTTTAC (.(((((....))))).) | 28 | -15.8 |
| GGCTCCGAAAGGACGGCC ((((((....)))..))) | 51.2 | -20.8 |
| GTTCACGGAAACATGAAC (((((.(....).))))) | 36.6 | -21.1 |
| CGGACGGAAACGTCACCG ((((((....)))..))) | 34.4 | -11.6 |
| GACGGCCGAAAGGCGTC (((.(((....)))))) | 64.8 | -20.6 |
| GCCCGCGAAAGCGCAGGC ((((((....)))..))) | 56.3 | -20.1 |
| GACGCAGGAAACCGCATC ((.((.(....).)).)) | 28.5 | -12.4 |
| GCTAGGCGAAAGCAGAGC (((..((....))..))) | 53.3 | -23.5 |
| GGCACCGGAAACAGTGCC (((((.(....).))))) | 53.9 | -30.9 |
| GTCACAGCGAAAGCTGAC (((..(((....)))))) | 34.2 | -10.4 |
| GATCTAGTCTTAGATC ((((((....)))))) | 45 | -39.3 |
| GGTTTTGAAAAAAACC ((((((....)))))) | 51.5 | -26.5 |
| GACTCTGGAAACAGGGTC (((.(((....))).))) | 49.4 | -30.7 |
| GCCTGCGAAAGCAATGGC ((((((....)))..))) | 56 | -23.8 |

| Sequence | Tm [1] [°C] | folding enthalpy [2] [kcal/mol] |
| --- | --- | --- |
| GATCAGATATCTGATC ((((((....)))))) | 50.3 | -47.9 |
| GATCGTAAACACGATC ((((((....)))))) | 52 | -36.9 |
| GCGGACGAAAGTCTCCGC ((((((....)))..))) | 51.3 | -25.7 |
| GATCCCGAAAGGGATATC ((((((....)))..))) | 52 | -15.6 |
| GATCTACATCTAGATC ((((((....)))))) | 36.8 | -30.7 |
| GATCAGGACGCTGATC ((((((....)))))) | 54.2 | -41.7 |
| GGGGTTCGAAAGAATCCC (((.(((....))).))) | 58.6 | -43.8 |
| GAACATGGAAACATGTTC (((((((....))))))) | 56.2 | -43.3 |
| GGCCCTCGAAAGAGCGCC (((.(((....))).))) | 51.6 | -35.2 |
| GATCAACGCCTTGATC ((((((....)))))) | 46.1 | -26 |
| GGCAACGGAAACGCTGCC ((((.((....)).)))) | 53.6 | -41.8 |
| GATCCCTACCGGGATC ((((((....)))))) | 61.9 | -32.7 |
| GCGGAAGGAAACCTCCGC (((((.(....).))))) | 54.1 | -33.2 |
| GAAGGCCGAAAGGCGTTC (((.(((....))).))) | 57 | -26.3 |
| GCCTCTGAAAAGAGGC ((((((....)))))) | 68.9 | -37.8 |
| GGTTTGCGAAAGCATACC (((.(((....))).))) | 52.9 | -40.6 |
| GCCAACGGAAACGCTGGC ((((.((....)).)))) | 52 | -40 |
| GCGGATTCGAAAGAACGC (((..(((....)))))) | 45.1 | -27.2 |
| GCGTTTGTACGC ((((....)))) | 54.9 | -25.4 |
| GCTGAGCGAAAGCCCCGC ((.(.((....)).).)) | 35.8 | -12 |
| GGAAACACGAAAGTGTCC (((..(((....)))))) | 36.5 | -12.6 |
| GATCCTATCGAGGATC ((((((....)))))) | 51.9 | -27.1 |
| GGCATTGAAAAATGCC ((((((....)))))) | 61.5 | -36.2 |
